What was measured:
A2AAR = A2AAR (Homo sapiens, UniProt P29274); test: FCM binding of MRS5449 to HEK cells expressing the A2AAR
Method in brief: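 Stably transfected lines grew in DMEM/F12 (1:1) with 10% FBS, 2 mM L-glutamine and penicillin/streptomycin: A1AR CHO cells under 500 μg/ml hygromycin B, A2AAR HEK293 cells under 800 μg/ml G418. Cells were seeded about 400,000/well and grown 24 h at 37 °C, 5% CO2. At about 80% confluency the medium was refreshed and the fluorescent tracer added. Cells were then washed, detached with 0.2% EDTA and read by flow cytometry (488 nm excitation), with autofluorescence subtracted.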

hA3AR [1] = biological target: T1, hA3AR (Homo sapiens, UniProt P0DMS8); test: Radioligand membrane binding assay with [125I]I-AB-MECA
T1 sequence (P0DMS8 1-318): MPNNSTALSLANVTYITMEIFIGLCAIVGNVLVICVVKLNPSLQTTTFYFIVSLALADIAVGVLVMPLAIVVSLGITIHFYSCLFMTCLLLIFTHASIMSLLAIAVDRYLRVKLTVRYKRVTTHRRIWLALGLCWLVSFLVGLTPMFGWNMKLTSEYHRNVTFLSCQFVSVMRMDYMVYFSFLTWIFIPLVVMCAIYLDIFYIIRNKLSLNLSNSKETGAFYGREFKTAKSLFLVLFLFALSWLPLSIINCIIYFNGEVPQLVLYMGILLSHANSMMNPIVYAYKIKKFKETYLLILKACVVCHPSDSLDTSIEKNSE
Method in brief: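 Membranes came from CHO (hA1, hA3) or HEK293 (hA2A) cells, homogenized in 50 mM Tris-HCl pH 7.5 with 10 mM MgCl2, pelleted at 20,000 × g and stored at −80 °C with 3 units/ml adenosine deaminase. Protein was measured by Bradford. […] Ki values were obtained at each subtype.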

hA3AR [2] = biological target: T1, hA3AR; test: Fluorescent ligand binding
Method in brief: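 hA3AR-CHO cells were incubated in medium at 37 °C, 5% CO2. Preliminary screen: 1 h with conjugates at 1.5–20 μM or tracer at 10 nM. Saturation: tracer 2.5–250 nM for 1 h. Kinetics: 10 nM tracer, read from 5 min to 3 h, with dissociation started at 90 min by 10 μM non-fluorescent A3AR antagonist. Cells were EDTA-detached and read by flow cytometry; MFI was corrected for autofluorescence and converted to MESF using bead calibration.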

Chain of A2AAR (P29274 whole entry): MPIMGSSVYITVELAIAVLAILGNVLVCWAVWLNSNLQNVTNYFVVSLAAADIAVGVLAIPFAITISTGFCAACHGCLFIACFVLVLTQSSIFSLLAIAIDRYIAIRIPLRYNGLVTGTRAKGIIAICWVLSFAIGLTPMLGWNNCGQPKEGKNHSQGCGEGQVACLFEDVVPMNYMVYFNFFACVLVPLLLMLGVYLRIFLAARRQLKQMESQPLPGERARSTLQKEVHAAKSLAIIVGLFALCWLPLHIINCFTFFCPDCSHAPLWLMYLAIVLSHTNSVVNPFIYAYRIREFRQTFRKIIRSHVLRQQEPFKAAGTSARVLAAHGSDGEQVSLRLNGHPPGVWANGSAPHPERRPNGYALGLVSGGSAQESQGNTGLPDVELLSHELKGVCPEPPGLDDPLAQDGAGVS

N=c1ccc2c(-c3ccc(C(=O)NCCCCCCn4cc(CCCC(=O)Nc5nc6ccc(Cl)cc6c6nc(-c7ccco7)nn56)nn4)cc3C(=O)O)c3ccc(N)c(S(=O)(=O)O)c3oc-2c1S(=O)(=O)O [Compound 9, 2-(6-Amino-3-iminio-4,5-disulfonato-3H-xanthen-9-yl)-5-((6-(4-(4-((9-chloro-2-(furan-2-yl)-[1,2,4]triazolo[1,5-c]quinazolin-5-yl)amino)-4-oxobutyl)-1H-1,2,3-triazol-1-yl)hexyl)carbamoyl)benzoate]
binding compared with the binding to the A3AR (expressed as 100%) (A2AAR): 0.5%
Ki (hA3AR [1]; read-out: A3 Ki, CHO cells stably expressing hA3AR, agonist radioligand [125I]I-AB-MECA): 6.4 ± 2.5 nM
selectivity for the A3AR (hA3AR [1]; versus hA1 and hA2AARs, from radioligand Ki values): over 10 fold
Nonspecific binding, % of total binding (hA3AR [2]; 10 nM MRS5449, in presence of 10 μM MRS1220 or 10 μM Cl-IB-MECA or in control CHO cells): less than 1%
fluorescence emission (MFI) of cell-bound ligand (hA3AR [2]; preliminary FCM, 1 h, 37 °C, 1.5-20 μM for 1-6, 10 nM MRS5449): sufficiently high MFI
